Results from ChEMBL document CHEMBL3044558, “Structure-activity relationship development of dihaloaryl triazole compounds as insecticides and acaricides. 1. Phenyl thiophen-2-yl triazoles” (2007).
Values after ≈ are worked out from the molar mass of the structure shown. Active and inactive are the calls of the source. The rule behind the calls is not given here.

Experiments:
[1] = test system: Aphis gossypii; assay: Insecticidal activity against Aphis gossypii (cotton aphid) infested one week old Crookneck squash plants assessed as insect mortality at 50 ppm measured after 3 days post compound application under green house conditions; format: functional; conditions: 72 h
[2] = test system: Trichoplusia ni; assay: Insecticidal activity against Trichoplusia ni (cabbage looper) second-instar larvae infested on 400 ppm compound pre-treated cabbage leaf disk assessed as insect mortality measured 5 days post compound treatment under green house conditions; format: functional; conditions: at 400 ppm
[3] = test system: Spodoptera exigua; assay: Insecticidal activity against Spodoptera exigua second-instar larvae feeded on compound treated lepidopteran diet assessed as insect mortality measured 5 days post compound treatment under green house conditions; format: functional; conditions: for LC50: Spodoptera exigua, 120 h
[4] = test system: Bemisia tabaci
[5] = test system: Tetranychus urticae; assay: Insecticidal activity against female Tetranychus urticae (two-spotted spider mite) infested cotton leaf disks followed by 2.5 ppm compound spraying after oviposit assessed as insect mortality measured after 6 days post compound application under green house conditions; format: functional; conditions: foliar, 144 h
[6] = test system: Trichoplusia ni; assay: Insecticidal activity against Trichoplusia ni (cabbage looper) second-instar larvae infested on compound pre-treated cabbage leaf disk assessed as insect mortality measured 5 days post compound treatment under green house conditions; format: functional; conditions: for LC50: Trichoplusia ni, foliar
How it was run: (§1)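 Leaf disks treated, air-dried and placed singly in cups. Cotton cotyledon disks each get one second-instar tobacco budworm larva; cabbage leaf disks each get one second-instar cabbage looper larva. Cups are capped and held in a growth chamber at 25 °C, 50-55% RH, 14 h light/10 h dark for 5 days.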

[7] = test system: Heliothis virescens; assay: Insecticidal activity against Heliothis virescens (tobacco budworm) second-instar larvae infested on 400 ppm compound pre-treated cotton cotyledon disk assessed as insect mortality measured 5 days post compound treatment under green house conditions; format: functional
[8] = test system: Aphis gossypii; assay: Insecticidal activity against Aphis gossypii (cotton aphid) infested one week old Crookneck squash plants assessed as insect mortality at 5 ppm measured after 3 days post compound application under green house conditions; format: functional; conditions: 72 h
[9] = test system: Spodoptera exigua; assay: Insecticidal activity against Spodoptera exigua second-instar larvae feeded on 400 ppm compound treated lepidopteran diet assessed as insect mortality measured 5 days post compound treatment under green house conditions; format: functional; conditions: at 400 ppm
[10] = test system: Myzus persicae; assay: Insecticidal activity against Myzus persicae (green peach aphid) assessed as insect mortality at 50 ppm; format: functional
[11] = test system: Heliothis virescens; assay: Insecticidal activity against Heliothis virescens (tobacco budworm) second-instar larvae infested on compound pre-treated cotton cotyledon disk assessed as insect mortality measured 5 days post compound treatment under green house conditions; format: functional; conditions: Heliothis virescens; how it was run: as §1
[12] = test system: Trichoplusia ni
[13] = test system: Tetranychus urticae
[14] = test system: Spodoptera exigua
[15] = test system: Aphis gossypii; assay: Insecticidal activity against Aphis gossypii (cotton aphid) infested one week old Crookneck squash plants assessed as insect mortality measured after 3 days post compound application under green house conditions; format: functional; conditions: for LC50: Aphis gossypii, 72 h
[16] = test system: Aphis gossypii
[17] = test system: Heliothis virescens
[18] = test system: Bemisia tabaci; assay: Insecticidal activity against Bemisia tabaci (sweet potato whitefly) second-instar larvae infested five weeks old cotton plants followed by compound 250 ppm compound spraying after insect oviposit assessed as insect mortality measured 13 days post compound treatment under green house conditions; format: functional

| SMILES | mortality at 50 ppm [1] [%] | mortality [2] [%] | LC50 [3] [µg/mL] | mortality [4] | mortality at 2.5 ppm [5] [%] | LC50 [6] [µg/mL] | mortality [7] [%] | mortality [9] [%] | LC50 [10] [µg/mL] | LC50 [11] [µg/mL] | mortality [12] | mortality [13] | mortality [14] | mortality [16] | mortality [17] | mortality [18] [%] | also measured |
| --- | --- | --- | --- | --- | --- | --- | --- | --- | --- | --- | --- | --- | --- | --- | --- | --- | --- |
| Cn1nc(-c2c(F)cccc2Cl)nc1-c1sc(-c2ccc(OC(F)(F)C(F)Br)cc2)cc1Cl (configuration not stated) | 90 | 70 | < 1.6 | inactive | 90 | < 1.6 | 90 | 50 | 70 (≈ 120 µM) | 53.7 (≈ 92.4 µM) |  |  |  |  |  |  | mortality at 5 ppm [8]: 54% |
| Cn1nc(-c2c(F)cccc2Cl)nc1-c1sc(-c2ccc(O)cc2)cc1Cl | < 50 |  |  | inactive |  |  | 60 |  |  |  | inactive | inactive | inactive |  |  |  |  |
| O=[N+]([O-])/N=C1\NCCN1Cc1ccc(Cl)nc1 [IMIDACLOPRID] |  |  |  |  |  |  |  |  | 1.7 (≈ 6.65 µM) |  |  |  |  |  |  |  | LC50 [15]: 0.05 µg/mL (≈ 0.196 µM) |
| Cc1cc(-c2ccc(Cl)c(F)c2)sc1-c1nc(-c2c(F)cccc2Cl)nn1C | 80 | 90 | 65 (≈ 149 µM) | inactive | 90 | 30.2 (≈ 69.2 µM) | 90 | 90 | 89 (≈ 204 µM) | 19.4 (≈ 44.5 µM) |  |  |  |  |  |  | LC90 [3]: 323 ppm; LC90 [6]: 40.3 ppm; LC90 [15]: 933 ppm; LC50 [15]: 0.923 µg/mL (≈ 2.12 µM) |
| Cc1ccc(-c2cc(Cl)c(-c3nc(-c4c(F)cccc4F)nn3C)s2)cc1 |  |  |  | inactive | 90 |  | 80 |  |  |  | inactive |  | inactive | inactive |  |  |  |
| Cn1nc(-c2c(F)cccc2Cl)nc1-c1cc(Br)c(-c2cccc(C(F)(F)F)c2)s1 |  |  |  | inactive |  |  |  | <50 |  |  | inactive | inactive |  | inactive | inactive |  |  |
| Cn1nc(-c2c(F)cccc2Cl)nc1-c1cc(Br)c(-c2ccc(OC(F)(F)F)cc2)s1 |  | 90 |  |  | 90 |  | 90 |  |  |  |  |  | inactive | inactive |  | <50 |  |
| Cc1ccc(-c2ccc(-c3nc(-c4c(F)cccc4Cl)nn3C)s2)cc1 |  |  |  |  |  |  |  |  |  |  | inactive | inactive | inactive | inactive | inactive | <50 |  |
| Cc1c(-c2ccc(OC(F)(F)C(F)Cl)cc2)csc1-c1nc(-c2c(F)cccc2Cl)nn1C (configuration not stated) | 80 | 70 | 1.56 (≈ 3.02 µM) |  | 90 | < 1.56 | 90 | 80 | < 5 | 4.38 (≈ 8.48 µM) |  |  |  |  |  | 90 | LC50 [15]: < 5 µg/mL |
| Cn1nc(-c2c(F)cccc2Cl)nc1-c1sc(-c2ccc(OC(F)(F)C(F)Cl)cc2)cc1Cl (configuration not stated) | 90 |  | < 1.6 | inactive | 90 | < 1.6 | 90 | 60 | 78 (≈ 145 µM) | < 1.6 | inactive |  |  |  |  |  | mortality at 5 ppm [8]: 72% |
| Cc1cc(-c2ccc(OC(F)(F)C(F)Br)cc2)sc1-c1nc(-c2c(F)cccc2Cl)nn1C (configuration not stated) | 90 | <50 | 2.17 (≈ 3.87 µM) | inactive | 90 | < 1.6 | 90 | 70 | 62 (≈ 111 µM) | 3.93 (≈ 7.01 µM) |  |  |  |  |  |  | mortality at 5 ppm [8]: 89% |
| Cn1nc(-c2c(F)cccc2F)nc1-c1sc(-c2ccc(C(F)(F)F)cc2)cc1Cl |  | <50 |  | inactive | 90 |  | 90 |  |  |  |  |  | inactive | inactive |  |  |  |
| Cn1nc(-c2c(F)cccc2Cl)nc1-c1sc(-c2ccc(OC(F)(F)F)cc2)cc1Cl | 90 | 90 | < 1.6 | inactive | 90 | 4.02 (≈ 8.23 µM) | 90 | 70 | 65 (≈ 133 µM) | 62 (≈ 127 µM) |  |  |  |  |  |  | LC90 [6]: 69.2 ppm; mortality at 5 ppm [8]: 80% |
| Cc1cc(C2=CCC(O)CC2)sc1-c1nc(-c2c(F)cccc2Cl)nn1C (configuration not stated) | < 50 |  |  |  |  |  | <50 |  |  |  | inactive | inactive | inactive |  |  | <50 |  |
| Cc1cc(C2CCC(O)CC2)sc1-c1nc(-c2c(F)cccc2Cl)nn1C (configuration not stated) |  |  |  |  |  |  | <50 |  |  |  | inactive | inactive | inactive | inactive |  | 50 |  |
| CC1(C)C(C=C(Cl)Cl)C1C(=O)OC(C#N)c1cccc(Oc2ccccc2)c1 (stereo not drawn) [ALPHA-CYPERMETHRIN] |  |  | 1.6 (≈ 3.84 µM) |  |  | 0.6 (≈ 1.44 µM) |  |  |  | 1.3 (≈ 3.12 µM) |  |  |  |  |  |  |  |
| Cn1nc(-c2c(F)cccc2Cl)nc1-c1ccc(-c2ccc(OC(F)(F)F)cc2)s1 | 90 |  | 49.9 (≈ 110 µM) |  | 90 | 20.6 (≈ 45.4 µM) | 90 | 70 | 9.6 (≈ 21.2 µM) | 122 (≈ 269 µM) | inactive |  |  |  |  | <50 | LC90 [3]: 59.9 ppm; LC90 [6]: 27.7 ppm; mortality at 5 ppm [8]: 47% |
| Cn1nc(-c2c(F)cccc2F)nc1-c1ccc(-c2ccc(C(C)(F)F)cc2Cl)s1 |  |  |  | inactive |  |  |  |  |  |  | inactive | inactive | inactive | inactive | inactive |  |  |
| Cn1nc(-c2c(F)cccc2F)nc1-c1ccc(-c2ccc(OC(F)(F)F)cc2)s1 |  | 90 |  | inactive |  |  | 90 |  |  |  |  | inactive | inactive | inactive |  |  |  |
| Cn1nc(-c2c(F)cccc2Cl)nc1-c1cc(Br)c(-c2ccc(C(F)(F)F)cc2)s1 |  |  |  | inactive |  |  |  |  |  |  | inactive | inactive | inactive | inactive | inactive |  |  |
| Cc1cc(-c2ccc3c(c2)OC(F)(F)O3)sc1-c1nc(-c2c(F)cccc2Cl)nn1C |  |  |  |  |  |  |  | 80 |  |  | inactive | inactive |  | inactive | inactive | <50 |  |
| Cc1c(-c2ccc(OC(F)(F)F)cc2)csc1-c1nc(-c2c(F)cccc2Cl)nn1C | 90 | 90 | 21.9 (≈ 46.8 µM) |  | 90 | 15.8 (≈ 33.8 µM) | 90 | 90 | 23.3 (≈ 49.8 µM) | > 400 |  |  |  |  |  | 90 | LC90 [15]: 22.2 ppm; LC50 [15]: 0.07 µg/mL (≈ 0.15 µM) |
| Cn1nc(-c2c(F)cccc2F)nc1-c1ccc(-c2ccc(F)c(F)c2)s1 |  |  |  | inactive |  |  |  |  |  |  | inactive | inactive | inactive | inactive | inactive |  |  |
| Cc1sc(-c2nc(-c3c(F)cccc3Cl)nn2C)c(C)c1-c1ccc(O)cc1 |  |  |  |  |  |  | <50 |  |  |  | inactive | inactive | inactive | inactive |  | <50 |  |
| Cn1nc(-c2c(F)cccc2Cl)nc1-c1ccc(-c2ccc(C(F)(F)F)cc2)s1 |  |  |  | inactive | 80 |  |  |  |  |  | inactive |  | inactive | inactive | inactive |  |  |
| Cn1nc(-c2c(F)cccc2Cl)nc1-c1cc(Br)c(-c2cccc(OC(F)(F)F)c2)s1 |  |  |  |  |  |  |  | <50 |  |  | inactive | inactive |  | inactive | inactive | <50 |  |
| Cn1nc(-c2c(F)cccc2Cl)nc1-c1ccc(-c2cccc(C(F)(F)F)c2)s1 |  |  |  | inactive |  |  |  |  |  |  | inactive | inactive | inactive | inactive | inactive |  |  |
